Test results published in PubChem BioAssay AID602221 (Southern Research Specialized Biocontainment Screening …, 2012).
Calls of active or inactive are those of the source.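 How the source made its calls: active means inhibition of 30% or more at any tested concentration; inactive means the rest.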

molecular target: Aspartyl aminopeptidase (Homo sapiens) (UniProt Q9ULA0); assay: human M18AAP aspartyl aminopeptidase inhibitors, dose response, counter-screen for PfM18AAP inhibitor project, biochemical, QFRET fluorogenic substrate, set 2 (AID 602221); details: recombinant hM18AAP, H-Glu-NHMec fluorogenic cleavage
How it was run: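 Assay system: purified recombinant human M18 aspartyl aminopeptidase (hM18AAP) / Amount: hM18AAP at 5 µg/mL final / Buffer or medium: Tris pH 7.5 with CoCl2 and 2% DMSO / Also added: H-Glu-NHMec substrate, 0.1 mM / Incubation: 90 min reaction, room temperature / Detection: fluorescence, ex 370/em 460 nm / Benchmarks: no-enzyme background wells as reference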

Row | IC50 [µM] | Structure (SMILES)
1 | 2.25 | Oc1ccc(-c2csc(Nc3ncccn3)n2)cc1O
2 | 6.49 | CN1CCN(CCCc2ccc(O)c(O)c2)CC1

The remaining lines, values behind:

Row | Structure (SMILES) | IC50 [µM]
3 | Oc1ccc(-c2csc(NC3CCCC3)n2)cc1O | 4.78
4 | Oc1ccc(CCNc2ccnc3ccccc23)cc1O | 7.26
5 | Oc1ccc(CCNc2c3ccccc3nc3ccccc23)cc1O | 0.95
6 | CN1CCN(CCc2ccc(O)c(O)c2)CC1 | 29.3
7 | CCc1ccc(NC(=O)Cc2nc(-c3ccc(O)c(O)c3)cs2)cc1 | 6.04
8 | CN1CCN(c2nc(-c3ccc(O)c(O)c3)cs2)CC1 | 3.7

same assay, conditions: recombinant hM18AAP, H-Glu-NHMec fluorogenic cleavage; at 100 µM (top of the series)

Row | inhibition | Structure (SMILES)
9 | inactive | COc1ccc(CCCN2CCN(C)CC2)cc1OC
10 | inactive | COc1ccc(CCNC(c2ccccc2)c2ccccc2)cc1OC
